Each structure is given as a SMILES string. ≈ marks a conversion by molar mass, not a printed value. Calls of active or inactive are those of the source. The calls are words filed in the database; no cut-off is given here.

The first experiment relates to Human rhinovirus sp. The experiment in a line: In vitro concentration required to inhibit 80 percent of human rhinovirus 15 serotypes was determined by TCID50 assay;c= inactive against majority of serotypes. It is filed as functional, organism-based. The gist of the method: (§1)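 HeLa monolayers were infected with a virus dilution giving 80-100% CPE in 3 days without drug. Compound was serially diluted in 10 2-fold steps onto the infected cells and incubated 3 days at 33 °C in 2.5% CO2. Cells were fixed with 5% glutaraldehyde and stained with 0.25% crystal violet.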
For `Cc1cc(CCCOc2c(C)cc(-c3ncon3)cc2C)on1`, the MIC80 result was “inactive”.

As to `Cc1cc(CCCOc2c(C)cc(-c3noc(C(C)O)n3)cc2C)on1` (centres undefined), the MIC80 entry is “inactive”.

`Cc1cc(CCCOc2c(C)cc(-c3noc(O)n3)cc2C)on1`: the MIC80 entry was “inactive”.

Another experiment concerns Human rhinovirus sp. The experiment in a line: In vitro concentration required to inhibit 80 percent of human rhinovirus 15 serotypes was determined by TCID50 assay. It is filed as functional. The gist of the method: as §1
`Cc1cc(CCCOc2c(C)cc(-c3noc(N(C)C)n3)cc2C)on1` came in with an MIC80 of 0.8 µM (≈ 0.285 µg/mL).

As to `CCOCc1cc(CCCOc2c(C)cc(-c3noc(C)n3)cc2C)on1`, the MIC80 stood at 0.19 µM (≈ 0.0706 µg/mL).

`CSCc1cc(CCCOc2c(C)cc(-c3noc(C)n3)cc2C)on1` came in with an MIC80 of 0.32 µM (≈ 0.12 µg/mL).

In the case of `Cc1cc(CCCOc2c(C)cc(-c3noc(C(C)C)n3)cc2C)on1`, the MIC80 worked out at 0.93 µM (≈ 0.331 µg/mL).

`Cc1cc(CCCCCOc2c(Cl)cc(C3=NCCO3)cc2Cl)on1` [WIN-54954] registered an MIC80 of 0.9 µM (≈ 0.345 µg/mL).

For `Cc1cc(CCCOc2c(C)cc(-c3nnn(C)n3)cc2C)on1`, the MIC80 was 0.71 µM (≈ 0.232 µg/mL).

In turn, `Cc1cc(CCCOc2c(C)cc(-c3nc(C)no3)cc2C)on1` yielded an MIC80 of 0.73 µM (≈ 0.239 µg/mL).

`Cc1nc(-c2cc(C)c(OCCCc3cc(CS(C)(=O)=O)no3)c(C)c2)no1` showed an MIC80 of 0.77 µM (≈ 0.312 µg/mL).

The compound `CCc1cc(CCCOc2c(C)cc(-c3noc(C)n3)cc2C)on1` yielded an MIC80 of 0.26 µM (≈ 0.0888 µg/mL).

Take `COCc1nc(-c2cc(C)c(OCCCc3cc(C)no3)c(C)c2)no1`: the MIC80 worked out at 0.43 µM (≈ 0.154 µg/mL).

As for `Cc1cc(CCCOc2c(C)cc(-c3noc(C)n3)cc2C)on1`, the MIC80 was 0.26 µM (≈ 0.0851 µg/mL).

Consider `CCCc1nc(-c2cc(C)c(OCCCc3cc(C)no3)c(C)c2)no1`, for which the MIC80 was 0.79 µM (≈ 0.281 µg/mL).

`Cc1nc(-c2cc(C)c(OCCCc3cc(C[S+](C)[O-])no3)c(C)c2)no1` (centres undefined): the MIC80 is 1 µM (≈ 0.389 µg/mL).

`COCc1cc(CCCOc2c(Cl)cc(-c3noc(C)n3)cc2Cl)on1` had an MIC80 of 0.18 µM (≈ 0.0717 µg/mL).

In turn, `COCc1cc(CCCOc2c(C)cc(-c3noc(C)n3)cc2C)on1` gave an MIC80 of 0.22 µM (≈ 0.0786 µg/mL).

`Cc1nc(-c2cc(C)c(OCCCc3cc(CCO)no3)c(C)c2)no1` displayed an MIC80 of 1.5 µM (≈ 0.536 µg/mL).

`COCCc1cc(CCCOc2c(C)cc(-c3noc(C)n3)cc2C)on1` returned an MIC80 of 0.24 µM (≈ 0.0891 µg/mL).

Compound `Cc1nc(-c2cc(C)c(OCCCc3cc(CO)no3)c(C)c2)no1` displayed an MIC80 of 0.73 µM (≈ 0.251 µg/mL).

As for `Cc1cc(CCCOc2c(C)cc(-c3noc(C4CC4)n3)cc2C)on1`, the MIC80 worked out at 0.54 µM (≈ 0.191 µg/mL).

`Cc1cc(CCCOc2c(Cl)cc(-c3noc(C)n3)cc2Cl)on1`: the MIC80 is 0.19 µM (≈ 0.07 µg/mL).

Turning to `CCCc1cc(CCCOc2c(C)cc(-c3noc(C)n3)cc2C)on1`, the MIC80 was 0.21 µM (≈ 0.0746 µg/mL).

Consider `CCc1nc(-c2cc(C)c(OCCCc3cc(C)no3)c(C)c2)no1`, for which the MIC80 came out at 0.32 µM (≈ 0.109 µg/mL).

In the case of `COc1nc(-c2cc(C)c(OCCCc3cc(C)no3)c(C)c2)no1`, the MIC80 was determined as 0.39 µM (≈ 0.134 µg/mL).

On to `Cc1cc(CCCOc2c(C)cc(-c3noc(CO)n3)cc2C)on1`, for which the MIC80 turned out to be 3.6 µM (≈ 1.24 µg/mL).

Take `CCc1cc(CCCOc2c(C)cc(-c3ncon3)cc2C)on1`: the MIC80 amounted to 3.2 µM (≈ 1.05 µg/mL).

On to `CCc1cc(CCCOc2c(C)cc(-c3noc(CC)n3)cc2C)on1`, for which the MIC80 is 0.4 µM (≈ 0.142 µg/mL).

The compound `Cc1nc(-c2cc(C)c(OCCCc3cc(C4CC4)no3)c(C)c2)no1` displayed an MIC80 of 0.2 µM (≈ 0.0707 µg/mL).

Consider `CCc1cc(CCCOc2c(Cl)cc(-c3noc(C)n3)cc2Cl)on1`, for which the MIC80 is 0.22 µM (≈ 0.0841 µg/mL).

Take `CCc1nc(-c2cc(C)c(OCCCc3cc(COC)no3)c(C)c2)no1`: the MIC80 was determined as 0.21 µM (≈ 0.078 µg/mL).

Compound `Cc1cc(CCCOc2c(C)cc(-c3nnc(C)o3)cc2C)on1` came in with an MIC80 of 3.7 µM (≈ 1.21 µg/mL).

As to `CCOc1nc(-c2cc(C)c(OCCCc3cc(C)no3)c(C)c2)no1`, the MIC80 was 0.23 µM (≈ 0.0822 µg/mL).

On to `CNc1nc(-c2cc(C)c(OCCCc3cc(C)no3)c(C)c2)no1`, for which the MIC80 came out at 0.95 µM (≈ 0.325 µg/mL).

For a further experiment, the system named is Human rhinovirus sp. In words: In vitro concentration required to inhibit 80 percent of human rhinovirus 15 serotypes was determined by TCID50 assay;c inactive against majority of serotypes. It is filed as functional, organism-based. In a few lines: as §1
Regarding `Cc1cc(CCCOc2c(C)cc(-c3noc(S)n3)cc2C)on1`, the MIC80 result was “inactive”.

Turning to `CC(=O)Nc1nc(-c2cc(C)c(OCCCc3cc(C)no3)c(C)c2)no1`, the MIC80 entry was “inactive”.

In the case of `Cc1cc(CCCOc2c(C)cc(-c3noc(N)n3)cc2C)on1`, the MIC80 result was “inactive”.

The next experiment relates to Human rhinovirus sp. The experiment in a line: In vitro concentration required to inhibit 80 percent of human rhinovirus 54 serotypes was determined by TCID50 assay. It is filed as functional.
Consider `Cc1cc(CCCOc2c(C)cc(-c3noc(C)n3)cc2C)on1`, for which the MIC80 was determined as 0.3 µM (≈ 0.0982 µg/mL).

For the compound `COCc1cc(CCCOc2c(Cl)cc(-c3noc(C)n3)cc2Cl)on1`, the MIC80 turned out to be 0.19 µM (≈ 0.0757 µg/mL).

On to `COCc1cc(CCCOc2c(C)cc(-c3noc(C)n3)cc2C)on1`, for which the MIC80 was 0.45 µM (≈ 0.161 µg/mL).

In turn, `Cc1cc(CCCOc2c(Cl)cc(-c3noc(C)n3)cc2Cl)on1` had an MIC80 of 0.3 µM (≈ 0.11 µg/mL).

`CCCc1cc(CCCOc2c(C)cc(-c3noc(C)n3)cc2C)on1` registered an MIC80 of 0.26 µM (≈ 0.0924 µg/mL).

`CCc1cc(CCCOc2c(Cl)cc(-c3noc(C)n3)cc2Cl)on1` registered an MIC80 of 0.23 µM (≈ 0.0879 µg/mL).

(Values after ChEMBL document CHEMBL1127597, “Oxadiazoles as ester bioisosteric replacements in compounds related to disoxaril. Antirhinovirus activity” (1994).)
